Assay results from different studies.
Each line is one published result; the experiments were not run side by side.
ABL1: Tyrosine-protein kinase ABL1 (ABL1, Homo sapiens, UniProt P00519)
ABL1 phosphorylated: Tyrosine-protein kinase ABL1, phosphorylated (ABL1, Homo sapiens, UniProt P00519)
ABL1 E255K phosphorylated: Tyrosine-protein kinase ABL1, phosphorylated (ABL1, Homo sapiens, UniProt P00519, E255K)
ABL1 F317I non-phosphorylated: Tyrosine-protein kinase ABL1, non-phosphorylated (ABL1, Homo sapiens, UniProt P00519, F317I)
ABL1 Y253F: Tyrosine-protein kinase ABL1 (ABL1, Homo sapiens, UniProt P00519, Y253F)
ABL1 T315I phosphorylated: Tyrosine-protein kinase ABL1, phosphorylated (ABL1, Homo sapiens, UniProt P00519, T315I)
ABL1 H396P: Tyrosine-protein kinase ABL1 (ABL1, Homo sapiens, UniProt P00519, H396P)
ABL1 E255K: Tyrosine-protein kinase ABL1 (ABL1, Homo sapiens, UniProt P00519, E255K)

For `O=C1Nc2ccc(Cl)cc2C1=Cc1cc(Cl)c(O)c(Cl)c1`, the remaining signal was 84% (ABL1; cell-free assay; 0.5 µM).
The remaining binding of `Nc1cnc(N2CCc3cc(S(=O)(=O)Nc4c(F)cc(Cl)cc4F)cc(N4CCCC4=O)c32)nc1` is reported as 78% (Tyrosine-protein kinase ABL1, phosphorylated (ABL1, Homo sapiens, UniProt P00519, F317L); cell-free assay, competition with immobilised ligand; 1 µM).
`COc1cc(-c2cc(-c3ccc(N4CCNCC4)cc3)cnc2N)cc(OC)c1OC` has an inhibition of 13% (Tyrosine-protein kinase ABL1 (ABL1, Homo sapiens, UniProt P00519, T315I); enzyme activity, inhibitor; 0.1 µM).
`c1nc2c(Nc3ccc4c(c3)OCCO4)nc(Nc3ccc4c(c3)OCCO4)nc2[nH]1` gave a binding vs control of 1.2% (ABL1 phosphorylated; binding, competition with immobilised ligand; 10 µM).
For `CNC(=O)[C@@H]1CC[C@@H](n2c(-c3ccc4cnccc4c3)nc3ccc(C(=O)NCc4cccc(C(N)=O)c4)cc32)C1`, the remaining binding was 100% (ABL1 E255K phosphorylated; binding, competition with immobilised ligand; 1 µM).
With `CN(c1ccnc(CNc2nc(Nc3ccc4c(c3)CC(=O)N4)ncc2C(F)(F)F)n1)S(C)(=O)=O` the remaining binding was 62% (Tyrosine-protein kinase ABL1, phosphorylated (ABL1, Homo sapiens, UniProt P00519, M351T); cell-free assay, competition with immobilised ligand; 1 µM).
For `CCCOc1ccc(OC)c(F)c1C(=O)c1ccc(C(=O)N[C@@H]2CNC[C@H]2NC(=O)c2ccc3[nH]ncc3c2)cc1`, the remaining activity was 113% (Tyrosine-protein kinase ABL1 (ABL1, Homo sapiens, UniProt P00519, M351T); enzyme activity, inhibitor; 10 µM).
`O=C(NCC1CCOCC1)c1n[nH]cc1NC(=O)c1c(F)cccc1F` gave a remaining binding of 82% (Tyrosine-protein kinase ABL1, non-phosphorylated (ABL1, Homo sapiens, UniProt P00519, Q252H); binding, competition with immobilised ligand; 1 µM).
The activity vs control of `Cc1ccc(C(=O)NCc2ccsc2)cc1C#Cc1cn(C(C)C)c2ncnc(N)c12` is reported as 1% (ABL1; enzyme activity, inhibitor; 1 µM).
The activity vs control of `COc1cc(/C=C/C(=O)CC(=O)/C=C/c2ccc(O)c(OC)c2)ccc1O` is reported as 82% (ABL1; enzyme activity, inhibitor; 1 µM).
For `CC(=O)Nc1c(C(C)=O)c(=O)n(C)c2nc(-c3ccc(Cl)cc3Cl)c(-c3ccc(Cl)cc3)cc12`, the remaining binding was 77% (ABL1 F317I non-phosphorylated; binding, competition with immobilised ligand; 1 µM).
For `Cc1ccc(NC(=O)c2ccc(C)c(C(F)(F)F)c2)cc1C#Cc1nn(C2CCC(O)CC2)c2ncnc(N)c12` (stereo not shown), the remaining signal was 0% (ABL1 Y253F; cell-free assay; 10 µM).
With `COc1cc2nccc(Oc3ccc(NC(=O)Nc4ccc(F)cc4F)c(F)c3)c2cc1OC` the ΔTm was greater than 10 °C (ABL1; thermal stability, DSF; 10 µM).
The remaining binding of `Cc1c(NC(=O)c2cc(C(N)=O)nc3cc(F)ccc23)c(C(F)(F)F)nn1Cc1ccc(C(C)(C)C)cc1` is reported as 85% (ABL1 T315I phosphorylated; cell-free assay, competition with immobilised ligand; 1 µM).
The inhibition of `CNC(=O)c1cc2c(Oc3ccc(NC(=O)C4(C(=O)Nc5ccc(F)cc5)CC4)cc3)ccnc2cc1OC` is reported as 75% (ABL1 H396P; enzyme activity, inhibitor, radiometric; 1 µM).
With `Cc1ccc(NC(=O)c2ccc(CN3CCN(C)CC3)cc2)cc1Nc1nc(-c2cccnc2)cs1` the remaining signal was 49.8% (ABL1; cell-free assay; 0.5 µM).
`C[C@@H](c1ccc(-n2cnc3c(N)ncnc32)cc1)N1CCc2nn(C)c(Cc3ccccc3)c2C1=O` gave a remaining binding of 16% (Tyrosine-protein kinase ABL1, non-phosphorylated (ABL1, Homo sapiens, UniProt P00519, F317L); binding, competition with immobilised ligand; 0.1 µM).
`COc1cc2ncnc(Nc3ccc(Oc4ccccc4)cc3C)c2cc1OC` has an inhibition of 13% (ABL1; enzyme activity, inhibitor; 1 µM).
For `N[C@@H]1CCN(c2nccc(-c3cnn4ncccc34)n2)C1`, the remaining binding was 95% (ABL1 phosphorylated; binding; 1 µM).
With `O=C(NCCCN1CCOCC1)c1ccc(Nc2nccc(-c3cc4ccccc4s3)n2)cc1` the remaining binding was 44% (Tyrosine-protein kinase ABL1, phosphorylated (ABL1, Homo sapiens, UniProt P00519, Y253F); binding, competition with immobilised ligand; 1 µM).
For `COc1ccc(COc2ccc(Cc3cnc(N)nc3N)cc2OC)cc1`, the remaining signal was 102% (ABL1; cell-free assay; 0.5 µM).
`CN([C@@H]1CCc2c(CC(=O)O)c3cc(S(C)(=O)=O)ccc3n2C1)S(=O)(=O)c1ccc(F)cc1` gave a remaining binding of 78% (Tyrosine-protein kinase ABL1, phosphorylated (ABL1, Homo sapiens, UniProt P00519, H396P); cell-free assay, competition with immobilised ligand; 1 µM).
With `COc1cc2ncnc(Nc3ccc(Oc4ccccc4)c(C)c3C)c2cc1OC` the inhibition was 5% (ABL1 E255K; enzyme activity, inhibitor; 1 µM).
`O=C(c1ccc(Nc2nccc(-c3cc4ccccc4s3)n2)cc1)N1CCC(N2CCCC2)CC1` gave a remaining binding of 14% (ABL1 T315I phosphorylated; binding, competition with immobilised ligand; 1 µM).
`O=C(O)[C@@H]1[C@@H](Cn2nnc3ccccc3c2=O)CC[C@H]1C(=O)c1ccc(OCCC2CCOCC2)cc1` gave a remaining binding of 84% (ABL1 E255K phosphorylated; binding, competition with immobilised ligand; 1 µM).
With `Cc1cc(NC(=O)c2cccc3cc(-c4cccc5[nH]nc(N)c45)ccc23)ccc1F` the activity vs control was 91% (ABL1 Y253F; enzyme activity, inhibitor; 0.1 µM).
`Cc1cnc(NC2CCOCC2)nc1-n1cnc(C(=O)NC(CN)c2cc(F)cc(Cl)c2)c1` (stereo not shown) has a remaining activity of 108% (ABL1 H396P; enzyme activity, inhibitor, radiometric; 1 µM).
The remaining binding of `O=C(c1ccc(Nc2ncc(Cl)c(-c3cc4ccccc4s3)n2)cc1)N1CCC(N2CCCC2)CC1` is reported as 74% (ABL1 F317I non-phosphorylated; binding, competition with immobilised ligand; 1 µM).
The remaining binding of `Nc1ncc2c(n1)-c1c([nH]c3ccc(C#CC4CC4)cc13)CCCC2` is reported as 100% (ABL1 E255K phosphorylated; binding, competition with immobilised ligand; 1 µM).
`CN(CCCC(F)(F)F)c1nccc(-c2cnn3ncccc23)n1` has a remaining binding of 98% (ABL1 E255K; binding; 1 µM).
`CC(=O)N1CCC(c2ccc(C(=O)NC(=N)N)cc2C(F)(F)F)CC1` has a remaining binding of 96% (Tyrosine-protein kinase ABL1, phosphorylated (ABL1, Homo sapiens, UniProt P00519, F317I); binding; 1 µM).
`COc1cc2c(N3CCN(C(=O)Nc4ccc(OC(C)C)cc4)CC3)ncnc2cc1OCCCN1CCCCC1` has a remaining signal of 104% (ABL1; cell-free assay; 0.5 µM).
For `CC(=O)c1c(NS(C)(=O)=O)c2cc(-c3ccc(Cl)cc3)c(-c3ccc(Cl)cc3Cl)nc2n(C)c1=O`, the remaining binding was 93% (ABL1 T315I phosphorylated; cell-free assay, competition with immobilised ligand; 1 µM).
`Nc1ncnc2occ(-c3ccc(NC(=O)Nc4cc(C(F)(F)F)ccc4F)cc3)c12` gave a remaining signal of 0% (Tyrosine-protein kinase ABL1, non-phosphorylated (ABL1, Homo sapiens, UniProt P00519, T315I); cell-free assay, inhibitor; 20 µM).
